Experimental data: ChEMBL document CHEMBL3046106, “Synthesis and herbicidal activity of diphenyl ether derivatives containing unsaturated carboxylates” (J Agric Food Chem, 2011)

Columns and labels:
Echinochloa crus-galli [1] = assay: Herbicidal activity against Echinochloa crus-galli (barnyard grass) at 1000 g/hm2 postemergent application after 2 weeks; type: functional
Method in brief: (§1)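 Seedlings grown 14 days in the greenhouse; plants uniform in size and stage were chosen. Test compound in acetone sprayed post-emergence at a carrier volume equivalent to 187 L/ha. Plants returned to the greenhouse and watered; untreated plants served as control. Each species scored visually two weeks after application on a 0–100 scale (0 no activity, 100 total control).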

Abutilon theophrasti [2] = assay: Herbicidal activity against Abutilon theophrasti (velvetleaf) at 2000 g/hm2 postemergent application after 2 weeks; type: functional; method in brief: as §1
Echinochloa crus-galli [3] = assay: Herbicidal activity against Echinochloa crus-galli (barnyard grass) at 2000 g/hm2 postemergent application after 2 weeks; type: functional; method in brief: as §1
Digitaria sanguinalis [4] = assay: Herbicidal activity against Digitaria sanguinalis (hairy crabgrass) at 2000 g/hm2 postemergent application after 2 weeks; type: functional; method in brief: as §1
Digitaria sanguinalis [5] = assay: Herbicidal activity against Digitaria sanguinalis (hairy crabgrass) at 1000 g/hm2 postemergent application after 2 weeks; type: functional; method in brief: as §1
Abutilon theophrasti [6] = assay: Herbicidal activity against Abutilon theophrasti (velvetleaf) at 1000 g/hm2 postemergent application after 2 weeks; type: functional; method in brief: as §1
Echinochloa crus-galli [7] = assay: Herbicidal activity against Echinochloa crus-galli (barnyard grass) at 120 g/hm2 postemergent application after 2 weeks; type: functional; method in brief: as §1
Echinochloa crus-galli [8] = assay: Herbicidal activity against Echinochloa crus-galli (barnyard grass) at 25 g/hm2 postemergent application after 2 weeks; type: functional; method in brief: as §1
Echinochloa crus-galli [9] = assay: Herbicidal activity against Echinochloa crus-galli (barnyard grass) at 100 g/hm2 postemergent application after 2 weeks; type: functional; method in brief: as §1
Digitaria sanguinalis [10] = assay: Herbicidal activity against Digitaria sanguinalis (hairy crabgrass) at 480 g/hm2 postemergent application after 2 weeks; type: functional; method in brief: as §1
Echinochloa crus-galli [11] = assay: Herbicidal activity against Echinochloa crus-galli (barnyard grass) at 30 g/hm2 postemergent application after 2 weeks; type: functional; method in brief: as §1
Abutilon theophrasti [12] = assay: Herbicidal activity against Abutilon theophrasti (velvetleaf) at 120 g/hm2 postemergent application after 2 weeks; type: functional; method in brief: as §1
Commelina communis [13] = assay: Herbicidal activity against Commelina communis (Asiatic dayflower) at 100 g/hm2 post-emergent application after 2 weeks; type: functional; method in brief: as §1
Glycine max [14] = assay: Toxicity against Glycine max (soybean) at postemergent application after 2 weeks; type: organism-based; details: in vivo, other, 336 h; method in brief: as §1
Xanthium strumarium [15] = assay: Herbicidal activity against Xanthium strumarium (cocklebur) at 25 g/hm2 postemergent application after 2 weeks; type: functional; method in brief: as §1
Abutilon theophrasti [16] = assay: Herbicidal activity against Abutilon theophrasti (velvetleaf) at 30 g/hm2 postemergent application after 2 weeks; type: functional; method in brief: as §1
Glycine max [17] = assay: Toxicity against Glycine max (soybean) at 25 g/hm2 postemergent application after 2 weeks; type: organism-based; details: in vivo, other, 336 h
Digitaria sanguinalis [18] = assay: Herbicidal activity against Digitaria sanguinalis (hairy crabgrass) at 100 g/hm2 postemergent application after 2 weeks; type: functional; method in brief: as §1
Amaranthus retroflexus [19] = assay: Herbicidal activity against Amaranthus retroflexus at 40 g/hm2 postemergent application after 2 weeks; type: functional; method in brief: as §1
Glycine max [20] = assay: Toxicity against Glycine max (soybean) at 100 g/hm2 postemergent application after 2 weeks; type: organism-based; details: in vivo, other, 336 h; method in brief: as §1
Digitaria sanguinalis [21] = assay: Herbicidal activity against Digitaria sanguinalis (hairy crabgrass) at 30 g/hm2 postemergent application after 2 weeks; type: functional; method in brief: as §1
Triticum aestivum [22] = assay: Toxicity against Triticum aestivum (wheat) at 25 g/hm2 postemergent application after 2 weeks; type: organism-based; details: in vivo, other, 336 h
Abutilon theophrasti [23] = assay: Herbicidal activity against Abutilon theophrasti (velvetleaf) at 100 g/hm2 postemergent application after 2 weeks; type: functional; method in brief: as §1
[24] = Crop selectivity index, ratio of LD10 for soybean to LD90 for velvetleaf
Xanthium strumarium [25] = assay: Herbicidal activity against Xanthium strumarium (cocklebur) at 100 g/hm2 postemergent application after 2 weeks; type: functional; method in brief: as §1
Abutilon theophrasti [26] = assay: Herbicidal activity against Abutilon theophrasti (velvetleaf) at postemergent application after 2 weeks; type: functional; method in brief: as §1
Echinochloa crus-galli [27] = assay: Herbicidal activity against Echinochloa crus-galli (barnyard grass) at 480 g/hm2 postemergent application after 2 weeks; type: functional; method in brief: as §1
Triticum aestivum [28] = assay: Toxicity against Triticum aestivum (wheat) at 100 g/hm2 postemergent application after 2 weeks; type: organism-based; details: in vivo, other, 336 h; method in brief: as §1
Digitaria sanguinalis [29] = assay: Herbicidal activity against Digitaria sanguinalis (hairy crabgrass) at 40 g/hm2 postemergent application after 2 weeks; type: functional; method in brief: as §1
Abutilon theophrasti [30] = assay: Herbicidal activity against Abutilon theophrasti (velvetleaf) at 25 g/hm2 postemergent application after 2 weeks; type: functional; method in brief: as §1
Abutilon theophrasti [31] = assay: Herbicidal activity against Abutilon theophrasti (velvetleaf) at 480 g/hm2 postemergent application after 2 weeks; type: functional; method in brief: as §1
Echinochloa crus-galli [32] = assay: Herbicidal activity against Echinochloa crus-galli (barnyard grass) at 40 g/hm2 postemergent application after 2 weeks; type: functional; method in brief: as §1
Abutilon theophrasti [33] = assay: Herbicidal activity against Abutilon theophrasti (velvetleaf) at 40 g/hm2 postemergent application after 2 weeks; type: functional; method in brief: as §1
Digitaria sanguinalis [34] = assay: Herbicidal activity against Digitaria sanguinalis (hairy crabgrass) at 120 g/hm2 postemergent application after 2 weeks; type: functional; method in brief: as §1
Setaria glauca (foxtail) [35] = assay: Herbicidal activity against Setaria glauca at 40 g/hm2 postemergent application after 2 weeks
Xanthium strumarium [36] = assay: Herbicidal activity against Xanthium strumarium (cocklebur) at 40 g/hm2 postemergent application after 2 weeks; type: functional; method in brief: as §1
Commelina communis [37] = assay: Herbicidal activity against Commelina communis (Asiatic dayflower) at 25 g/hm2 post-emergent application after 2 weeks; type: functional; method in brief: as §1
Commelina communis [38] = assay: Herbicidal activity against Commelina communis (Asiatic dayflower) at 40 g/hm2 post-emergent application after 2 weeks; type: functional; method in brief: as §1
Portulaca oleracea [39] = assay: Herbicidal activity against Portulaca oleracea at 40 g/hm2 postemergent application after 2 weeks; type: functional; method in brief: as §1
Digitaria sanguinalis [40] = assay: Herbicidal activity against Digitaria sanguinalis (hairy crabgrass) at 25 g/hm2 postemergent application after 2 weeks; type: functional; method in brief: as §1
Triticum aestivum [41] = assay: Toxicity against Triticum aestivum (wheat) at 400 g/hm2 postemergent application after 2 weeks; type: organism-based; details: in vivo, other, 336 h
Method in brief: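 Greenhouse post-emergence test: plants grown 14 days, then chosen for uniform size and stage. Compound dissolved in acetone and sprayed at a carrier volume equivalent to 187 L per hectare, over […]. Untreated plants served as control. Plants were rated two weeks after application on a 0–100 scale (0 no activity, 100 total control).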

Digitaria sanguinalis [42] = assay: Herbicidal activity against Digitaria sanguinalis (hairy crabgrass) at 400 g/hm2 postemergent application after 2 weeks; type: functional; method in brief: as §1
Setaria glauca (foxtail) [43] = assay: Herbicidal activity against Setaria glauca at 400 g/hm2 postemergent application after 2 weeks
Portulaca oleracea [44] = assay: Herbicidal activity against Portulaca oleracea at 400 g/hm2 postemergent application after 2 weeks; type: functional; method in brief: as §1
Echinochloa crus-galli [45] = assay: Herbicidal activity against Echinochloa crus-galli (barnyard grass) at 400 g/hm2 postemergent application after 2 weeks; type: functional; method in brief: as §1
Echinochloa crus-galli [46] = assay: Herbicidal activity against Echinochloa crus-galli (barnyard grass) at 200 g/hm2 postemergent application after 2 weeks; type: functional; method in brief: as §1
Abutilon theophrasti [47] = assay: Herbicidal activity against Abutilon theophrasti (velvetleaf) at 200 g/hm2 postemergent application after 2 weeks; type: functional; method in brief: as §1
Digitaria sanguinalis [48] = assay: Herbicidal activity against Digitaria sanguinalis (hairy crabgrass) at 200 g/hm2 postemergent application after 2 weeks; type: functional; method in brief: as §1
Amaranthus retroflexus [49] = assay: Herbicidal activity against Amaranthus retroflexus at 400 g/hm2 postemergent application after 2 weeks; type: functional; method in brief: as §1
Abutilon theophrasti [50] = assay: Herbicidal activity against Abutilon theophrasti (velvetleaf) at 400 g/hm2 postemergent application after 2 weeks; type: functional; method in brief: as §1
Commelina communis [51] = assay: Herbicidal activity against Commelina communis (Asiatic dayflower) at 400 g/hm2 post-emergent application after 2 weeks; type: functional; method in brief: as §1
Glycine max [52] = assay: Toxicity against Glycine max (soybean) at 400 g/hm2 postemergent application after 2 weeks; type: organism-based; details: in vivo, other, 336 h; method in brief: as §1
Xanthium strumarium [53] = assay: Herbicidal activity against Xanthium strumarium (cocklebur) at 400 g/hm2 postemergent application after 2 weeks; type: functional; method in brief: as §1

C=CCOC(=O)/C=C/COC(=O)c1cc(Oc2ccc(C(F)(F)F)cc2Cl)ccc1[N+](=O)[O-]
Activity (Echinochloa crus-galli [1]): 30%
Activity (Abutilon theophrasti [2]): 100%
Activity (Echinochloa crus-galli [3]): 60%
Activity (Digitaria sanguinalis [4]): 55%
Activity (Digitaria sanguinalis [5]): 25%
Activity (Abutilon theophrasti [6]): 80%

CCOC(=O)/C=C/COC(=O)c1cc(Oc2ccc(C(F)(F)F)cc2Cl)ccc1[N+](=O)[O-]
Activity (Echinochloa crus-galli [7]): 50%
Activity (Echinochloa crus-galli [8]): 0%
Activity (Echinochloa crus-galli [9]): 55%
Activity (Digitaria sanguinalis [10]): 90%
Activity (Echinochloa crus-galli [11]): 40%
Activity (Abutilon theophrasti [12]): 99%
Activity (Commelina communis [13]): 95%
LD10 (Glycine max [14]): 63 g/hm2
Activity (Xanthium strumarium [15]): 40%
Activity (Abutilon theophrasti [16]): 95%
Activity (Glycine max [17]): 5%
Activity (Digitaria sanguinalis [18]): 60%
Activity (Amaranthus retroflexus [19]): 95%
Activity (Glycine max [20]): 10%
Activity (Digitaria sanguinalis [21]): 60%
Activity (Triticum aestivum [22]): 10%
Activity (Abutilon theophrasti [23]): 100%
Selectivity Index [24]: 3.2
Activity (Xanthium strumarium [25]): 98%
LD90 (Abutilon theophrasti [26]): 19.4 g/hm2
Activity (Echinochloa crus-galli [27]): 70%
Activity (Triticum aestivum [28]): 25%
Activity (Digitaria sanguinalis [29]): 70%
Activity (Abutilon theophrasti [30]): 65%
Activity (Abutilon theophrasti [31]): 100%
Activity (Echinochloa crus-galli [32]): <70%
Activity (Abutilon theophrasti [33]): 95%
Activity (Digitaria sanguinalis [34]): 80%
Activity (Setaria glauca (foxtail) [35]): <70%
Activity (Xanthium strumarium [36]): 70%
Activity (Commelina communis [37]): 35%
Activity (Commelina communis [38]): <70%
Activity (Portulaca oleracea [39]): 95%
Activity (Digitaria sanguinalis [40]): 5%

O=C(O)c1cc(Oc2ccc(C(F)(F)F)cc2Cl)ccc1[N+](=O)[O-] [ACIFLUORFEN]
Activity (Echinochloa crus-galli [1]): 90%
Activity (Echinochloa crus-galli [9]): 25%
Activity (Triticum aestivum [41]): 15%
Activity (Commelina communis [13]): 60%
LD10 (Glycine max [14]): 461.8 g/hm2
Activity (Digitaria sanguinalis [42]): 70%
Activity (Setaria glauca (foxtail) [43]): <70%
Activity (Digitaria sanguinalis [18]): 10%
Activity (Portulaca oleracea [44]): 95%
Activity (Glycine max [20]): 5%
Activity (Abutilon theophrasti [23]): 85%
Selectivity Index [24]: 3.4
Activity (Xanthium strumarium [25]): 80%
LD90 (Abutilon theophrasti [26]): 137.4 g/hm2
Activity (Echinochloa crus-galli [45]): <70%
Activity (Echinochloa crus-galli [46]): 50%
Activity (Digitaria sanguinalis [5]): 10%
Activity (Abutilon theophrasti [47]): 95%
Activity (Triticum aestivum [28]): 0%
Activity (Digitaria sanguinalis [48]): 0%
Activity (Digitaria sanguinalis [29]): 0%
Activity (Abutilon theophrasti [6]): 100%
Activity (Echinochloa crus-galli [32]): 20%
Activity (Abutilon theophrasti [33]): 50%
Activity (Amaranthus retroflexus [49]): 95%
Activity (Abutilon theophrasti [50]): 70%
Activity (Commelina communis [51]): <70%
Activity (Glycine max [52]): 10%
Activity (Xanthium strumarium [53]): <70%
